ChEMBL document CHEMBL3792386, “Design, Synthesis, and Biological Evaluation of Novel Selenium (Se-NSAID) Molecules as Anticancer Agents” (J Med Chem, 2016)
The source made the active and inactive calls. No cut-off for these calls is given here.

What was measured:
[1] = Antiproliferative activity against human PANC1 cells assessed as reduction in cell viability after 24 hrs by MTT assay; assay type: functional, cell-based; details: PANC-1, 24 h
Summary of the method: (§1)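 3000 cells/well incubated in triplicate with serial concentrations of compound for 24, 48 or 72 h at 37 °C. MTT (5.0 mg/mL solution) added 3 h before the end. Formazan dissolved in DMSO, absorbance read at 570 and 630 nm. Viability normalised to vehicle control. IC50 from non-linear regression (variable slope), mean ± SD of triplicates.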

MDA-MB-231 [2] = assay: Antiproliferative activity against human MDA-MB-231 cells assessed as reduction in cell viability after 48 hrs by MTT assay; assay type: functional, cell-based; details: MDA-MB-231, 48 h; summary of the method: as §1
MDA-MB-231 [3] = assay: Antiproliferative activity against human MDA-MB-231 cells assessed as reduction in cell viability after 72 hrs by MTT assay; assay type: functional, cell-based; details: MDA-MB-231, 72 h; summary of the method: as §1
[4] = Antiproliferative activity against human PANC1 cells assessed as reduction in cell viability after 48 hrs by MTT assay; assay type: functional, cell-based; details: PANC-1, 48 h; summary of the method: as §1
HT-29 [5] = assay: Antiproliferative activity against human HT-29 cells assessed as reduction in cell viability after 24 hrs by MTT assay; assay type: functional, cell-based; details: HT-29, 24 h; summary of the method: as §1
MDA-MB-231 [6] = assay: Antiproliferative activity against human MDA-MB-231 cells assessed as reduction in cell viability after 24 hrs by MTT assay; assay type: functional, cell-based; details: MDA-MB-231, 24 h; summary of the method: as §1
UACC-903 [7] = assay: Antiproliferative activity against human UACC-903 cells assessed as reduction in cell viability after 24 hrs by MTT assay; assay type: functional, cell-based; details: UACC-903, 24 h; summary of the method: as §1
HT-29 [8] = assay: Antiproliferative activity against human HT-29 cells assessed as reduction in cell viability after 48 hrs by MTT assay; assay type: functional, cell-based; details: HT-29, 48 h; summary of the method: as §1
HT-29 [9] = assay: Antiproliferative activity against human HT-29 cells assessed as reduction in cell viability after 72 hrs by MTT assay; assay type: functional, cell-based; details: HT-29, 72 h; summary of the method: as §1
[10] = Antiproliferative activity against human PANC1 cells assessed as reduction in cell viability after 72 hrs by MTT assay; assay type: functional, cell-based; details: PANC-1, 72 h; summary of the method: as §1
UACC-903 [11] = assay: Antiproliferative activity against human UACC-903 cells assessed as reduction in cell viability after 48 hrs by MTT assay; assay type: functional, cell-based; details: UACC-903, 48 h; summary of the method: as §1
UACC-903 [12] = assay: Antiproliferative activity against human UACC-903 cells assessed as reduction in cell viability after 72 hrs by MTT assay; assay type: functional, cell-based; details: UACC-903, 72 h; summary of the method: as §1
HCT-116 [13] = assay: Cytotoxicity against human HCT116 cells assessed as reduction in cell viability after 48 hrs MTT assay; assay type: functional, cell-based
Summary of the method: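 Cells (HCT116, nHDF in serum-free fibroblast medium with growth kit, or MEFs) exposed to increasing compound concentrations for 48 h at 37 °C. Viability read by MTT: 3000 cells/well, triplicate, MTT 3 h before end, formazan in DMSO, absorbance 570/630 nm. Mean ± SD.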

HCT-116 [14] = assay: Induction of cell death in human HCT116 cells at 1 mM after 24 hrs by ethidium bromide staining-based fluorescence microscopy; assay type: functional
Summary of the method: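 HCT116 cells were exposed for 24 h with a DMSO vehicle comparison, then trypsinized and stained with calcein-AM (live, esterase activity) and ethidium homodimer-1 (dead, lost membrane integrity). Fluorescence microscopy was done at 20X, and the percentage of dead cells was calculated as mean ±SD.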

Structure (SMILES)	IC50 [1]	IC50 (MDA-MB-231 [2])	IC50 (MDA-MB-231 [3])	IC50 [4]	IC50 (HT-29 [5])	IC50 (MDA-MB-231 [6])	IC50 (UACC-903 [7])	IC50 (HT-29 [8])	IC50 (HT-29 [9])	IC50 [10]	IC50 (UACC-903 [11])	IC50 (UACC-903 [12])	Activity (HCT-116 [13])	Activity (HCT-116 [14])
CC(=O)Oc1ccccc1C(=O)OCC[Se]C#N	38.7 µM	23.8 µM	34.3 µM	36.1 µM	10.2 µM	> 50 µM	33.9 µM	30.9 µM	20.2 µM	15.1 µM	14.5 µM	17.6 µM		
CC(=O)Oc1ccccc1C(=O)NCCSC#N	> 50 µM	> 50 µM	> 50 µM	17.7 µM	> 50 µM	> 50 µM	> 50 µM	> 50 µM	> 50 µM	8.7 µM	> 50 µM	> 50 µM		
CC(=O)Oc1ccccc1C(=O)[Se]CCBr	39.3 µM	18.7 µM	8.7 µM	> 50 µM	28.5 µM	23.7 µM	22.7 µM	27.7 µM	19.3 µM	> 50 µM	19.4 µM	10.2 µM		
C[Se]CC(NC(=O)c1ccccc1OC(C)=O)C(=O)O (stereo not given)	> 50 µM	> 50 µM	> 50 µM	26.1 µM	> 50 µM	> 50 µM	> 50 µM	> 50 µM	> 50 µM	27.6 µM	> 50 µM	> 50 µM		
O=c1[nH]cc(F)c(=O)[nH]1													Active	
CC(=O)Oc1ccccc1C(=O)O [ASPIRIN]	> 50 µM	> 50 µM	> 50 µM	> 50 µM	> 50 µM	> 50 µM	> 50 µM	> 50 µM	> 50 µM	> 50 µM	> 50 µM	> 50 µM	Active	inactive
COc1ccc2cc([C@H](C)C(=O)O)ccc2c1 [NAPROXEN]	> 50 µM	> 50 µM	> 50 µM	> 50 µM	> 50 µM	> 50 µM	> 50 µM	> 50 µM	> 50 µM	> 50 µM	> 50 µM	> 50 µM		
CC(=O)Oc1ccccc1C(=O)[Se]CC[Se]C#N	> 50 µM	34.2 µM	18.6 µM	18.9 µM	> 50 µM	> 50 µM	> 50 µM	27.5 µM	17.7 µM	9.6 µM	15.8 µM	12.7 µM		
CC(C)Cc1ccc(C(C)C(=O)NCC[Se]C#N)cc1 (stereo not given)	> 50 µM	> 50 µM	> 50 µM	> 50 µM	> 50 µM	> 50 µM	> 50 µM	> 50 µM	> 50 µM	> 50 µM	> 50 µM	> 50 µM		
COc1ccc2cc([C@H](C)C(=O)NCC[Se]C#N)ccc2c1	> 50 µM	> 50 µM	> 50 µM	> 50 µM	> 50 µM	> 50 µM	> 50 µM	> 50 µM	> 50 µM	> 50 µM	> 50 µM	> 50 µM		
CC(C)Cc1ccc(C(C)C(=O)O)cc1 (stereo not given) [IBUPROFEN]	> 50 µM	> 50 µM	> 50 µM	> 50 µM	> 50 µM	> 50 µM	> 50 µM	> 50 µM	> 50 µM	> 50 µM	> 50 µM	> 50 µM		
CC(=O)Oc1ccccc1C(=O)[Se]CC[Se]C(=O)c1ccccc1OC(C)=O	33.4 µM	11 µM	7.6 µM	13.5 µM	18.6 µM	18.6 µM	17.2 µM	3.5 µM	5.5 µM	3.4 µM	3.6 µM	3 µM		
